Test results from ChEMBL document CHEMBL4513216, “Probing the Open Global Health Chemical Diversity Library for Multistage-Active Starting Points for Next-Generation Antimalarials” (ACS Infect Dis, 2020).

Assay: Toxicity liver stage against HepG2, at 10uM
Assay type: cell-based
Parameters: test concentration 10 uM, cell line HepG2-A16-CD81EGFP
Details: human, HepG2-A16-CD81EGFP cells; read-out: INHIBITION
Summary of the method: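 Uninfected HepG2-A16-CD81EGFP cells, 3 × 10^3 per well, 1536-well, plated on prespotted compound at 10 μM final, parasite-free screening media added to match infected plates; puromycin 10 μM positive, DMSO 0.5% negative; run in parallel with 48 h PbLuc assay at 37 °C, 5% CO2; viability by CellTiter-Glo luminescence, normalized to controls.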

SMILES | cytotoxicity at 10 µM [%]
COC(=O)N1CCCC(C(=O)N(C)C)C1 (stereo not drawn) | -5.87
CC(C)CN1CCC2(CC1)C(=O)Nc1ccc(C(=O)NC(C)C)cc12 | -13.9
COc1ccccc1-n1c(CC(C)C)nnc1SCC(=O)O | -6.71
COc1ccc(CC(=O)N(C)Cc2nnc3ccccn23)cc1 | 5.44
c1cncc(CN2CCCCC2c2ccc(Nc3cnccn3)nc2)c1 (stereo not drawn) | 4.41
COCc1cnc2n1CCN(S(=O)(=O)c1c(C)nn(C)c1C)C2C (stereo not drawn) | 15.4
Cc1ccc(NC2CCN(C(=O)c3cncnc3C)CC2)nn1 | -3.04
CCC(O)CN1CCN(C(=O)c2cccn2Cc2cccs2)CC1 (stereo not drawn) | -5.74
Cc1ccc(CN(Cc2ccccn2)C(=O)[C@H]2CC[C@@H](N)C2)s1 | -0.327
Cc1occc1C(=O)N1CCC2(CCN(C(=O)c3cccnc3)C2)CC1 | -88.1
Cc1noc(C)c1CN(Cc1ccccc1)C(C)C | -9.74
COc1coc(CN2CCCC(CCc3ccc(F)cc3)C2)cc1=O (stereo not drawn) | 2.16
c1ccc(-n2cncn2)c(CNCCn2cccn2)c1 | -4.29
COCCN1CCN(CCCc2nnnn2-c2ccccc2)CC1 | 5.04
Cc1ncsc1C(=O)NC1CCN(CCC(N)=O)CC1 | -10.2
CC(C)(C)CN1CCCC2(CCN(C(=O)c3cn[nH]c3)C2)C1 (stereo not drawn) | 2.87
Cn1c(=O)c2c(n3ncnc13)NC(=O)CC2c1ccc(F)cc1 (stereo not drawn) | 5.64
Cc1ccccc1SC1CCN(C(=O)C2[C@H]3CNC[C@@H]23)CC1 (stereo partly drawn) | -10.1
Cc1ccccc1-n1ccc2nc(N3CCCC3)ncc2c1=O | -5.1
Cn1cnnc1C1CCCN(C(=O)NCCc2ccccn2)C1 (stereo not drawn) | -21.5
CS(=O)(=O)CCn1ccc(NC(=O)CCc2cccc(F)c2)n1 | -7.37
CCC(C)n1cnc(S(=O)(=O)N(Cc2cccnc2)C(C)C)c1 (stereo not drawn) | 0.075
CC(C)N1CCC(NC(=O)NCCC(=O)NCc2ccccc2)C1 (stereo not drawn) | -0.986

SMILES | cytotoxicity at 10 µM [%]
COCCC(=O)N1CCCC(CCC(=O)NCc2cccc(OC)c2)C1 (stereo not drawn) | 23.1
Cc1cc(N(C)C)nc(N2CCn3c(C)nnc3C2)n1 | -5.14
COCCN1C(=O)CC[C@@H]2[C@H]1CCN2C(=O)C1CCOCC1 | 9.67
CNC(=O)c1ccc(C(=O)N2CCCC2c2cnn(C)c2)cn1 (stereo not drawn) | -6.41
Cc1cccc(CN2Cc3nccn3CC(CN3CCOCC3)C2)c1 (stereo not drawn) | -75.2
CCn1nc(C)cc1C(=O)N1CCCN(CCCc2ccccc2)CC1 | -1.45
CC(C)(C)c1cnc(CN2CCCS2(=O)=O)o1 | 2.07
Cc1nc(Nc2ncccn2)cc(C2CCCN2C(C)C)n1 (stereo not drawn) | -17.3
NC(=O)CN(Cc1ncc(-c2ccc(F)cc2)o1)C1CCCC1 | -6.19
Cn1nc(Cn2cccc2)c2c1CN(Cc1ccoc1)C2 | 2.96
c1cnc(N2CCCC(c3csc(Nc4cnccn4)n3)C2)nc1 (stereo not drawn) | 8.33
CCOc1ccc(Cl)c(C(=O)NCc2ccc(C(=O)NC)cc2)n1 | -9.88
CCOc1ccccc1C(=O)Nn1c(C)cc(C)cc1=O | -10.9
CCOCCn1nc(C)cc1C(=O)N1CCN(C(C)C)C(CC)C1 (stereo not drawn) | -14.2
Cc1c[nH]c(C2CCCN(C(=O)CCc3c(C)n[nH]c3C)C2)n1 (stereo not drawn) | 4.88
OC1(CN2CCC(Oc3cccc(C(F)(F)F)c3)CC2)CCNC1 (stereo not drawn) | 1.05
CCOCC(=O)N(Cc1ccco1)c1ccc(OC)c(F)c1 | -2.75
Cc1cccc(C(C(=O)NCCn2cccc2)N(C)C)c1 (stereo not drawn) | -9.12
COc1ccc(CN(Cc2cnc(N)nc2)CC2CCCO2)c(OC)c1 (stereo not drawn) | -0.438
Cc1cc(C2CCCN(CC(=O)N3CCCc4ccccc43)C2)n[nH]1 (stereo not drawn) | -4.14
O=C(NCC1CC1)[C@H]1C[C@@H]2CCN(Cc3ccc4c(c3)OCO4)C[C@@H]2O1 | -0.208
COc1ccc(-c2nc(CN3CC(n4cc(C)cn4)C3)no2)cc1 | -14.9
Cc1ccc(-c2cc(C(=O)N3CCCC3c3cccnc3)[nH]n2)o1 (stereo not drawn) | -1.41

SMILES | cytotoxicity at 10 µM [%]
CCc1nnc(CN2CCC(N3CCN(CC)C3=O)CC2)o1 | 1.52
CCc1nsc(N2CCCN(C(=O)c3ccsc3)CC2)n1 | 5.73
CC(Cn1cccn1)NCc1nc(-c2ccccn2)no1 (stereo not drawn) | -5.17
CCc1c(O)n(C(C)CC)c(SCC(=O)c2ccccc2)nc1=O (stereo not drawn) | -2.11
COCC(=O)N1C[C@H](N(C)Cc2cncnc2)[C@H]2OCCC[C@H]21 | -99.2
Cc1cnccc1CN(C)Cc1c[nH]nc1-c1ccc(F)cc1F | -5.93
Cc1cc(CNC2(c3ccccc3)CCCCC2)no1 | 2.94
O=C(c1ccc(F)c(F)c1)N1CCCC1CN1CCCC1 (stereo not drawn) | 2.92
Fc1cnc(N2CCN(Cc3ccc(-c4cc[nH]n4)o3)CC2)nc1 | -6
Cc1cc(CN2CCc3nc(C(C)C)nc(O)c3CC2)c(C)s1 | -0.782
NC(=O)c1cnn2c1NCC(CNCCc1cccs1)C2 (stereo not drawn) | -9.63
CN1CCC2(CC1)CN(C(=O)c1cccc3cccnc13)CCN2C | 1.54
COc1ccc(CCNC(=O)C2CC2)c(Cl)c1 | -2.43
O=C(NCCn1ccnc1)NCC(c1ccco1)N1CCCC1 (stereo not drawn) | 2.01
COCc1ccccc1C(=O)NS(=O)(=O)c1ccc2c(c1)CCC(=O)N2 | -1.74
Cn1cc(CN2C[C@H]3CCC[C@@]3(COc3cccnc3)C2)cn1 | -107
Clc1cc(NCc2ncc[nH]2)nc2[nH]ccc12 | 6.68
CC(C)c1noc(CCNC(=O)N2CCN(c3cccs3)CC2)n1 | -5.37
CN1CCN(c2nsc(-c3ccccc3)c2C#N)CC1 | 1.28
COc1ccccc1OC1CCN(Cc2ccc(N(C)C)nc2)CC1 | -11.8
Cc1cc(-c2nccs2)nc(C2CCN(Cc3ccc(F)cc3)CC2)n1 | 6.54
Cc1n[nH]c2c1C(c1cc(F)cc(F)c1)SCC(=O)N2 (stereo not drawn) | 2.03
OCCN1CCC(CNCCOCC(F)(F)F)CC1 | -0.903

SMILES | cytotoxicity at 10 µM [%]
Cc1nc(C)n(C2CCCN(C(=O)c3ccc(F)cc3F)C2)n1 (stereo not drawn) | -2.9
COc1ccc(COCC(O)CNC(=O)c2cnc(C)cn2)cc1 (stereo not drawn) | -2
CS(=O)(=O)N1C[C@H]2CC[C@@H](C1)N(Cc1cscn1)C2=O | -9.35
O=C(c1cc(-n2cccn2)ccn1)N1CCOc2ccc(F)cc21 | 1.26
COc1ccc(CNC(=O)c2nn(C)c3c2CS(=O)(=O)CC3)cc1 | 8.52
CN(c1nccc(-c2cnc3sc(Cl)cn3c2=O)n1)C1CCCCC1 | 1.36
COc1ccc(C(=O)N(C)Cc2nnc3ccccn23)c(OC)c1OC | -11.5
O=C(C1CCOCC1)N1CCc2onc(COc3cccnc3)c2C1 | -69.6
COc1ccc(C(=O)NS(=O)(=O)c2cncc(Br)c2)cc1 | -1.91
CCCc1n[nH]c(C2CN(CCCOc3ccccc3)CCO2)n1 (stereo not drawn) | -0.409
CC(NCc1cccnc1)c1ccc(OCC(=O)NC2CC2)cc1 (stereo not drawn) | 2.36
Cc1nc2cc(O)nn2c(C)c1CCC(=O)N(C)Cc1cscn1 | -2.64
O=C(c1cc(-n2cccn2)ccn1)N(CC(F)(F)F)C1CCCC1 | 5.49
O=C(COc1coc(CN2CCCCC2)cc1=O)Nc1ccccc1Cl | 3.72
O=C(NC[C@H]1OC[C@@H](NCc2cccs2)[C@@H]1O)N1CCOCC1 | -3.53
CCC1(c2ccc(NS(=O)(=O)N(C)C)cc2)CCC(=O)NC1=O (stereo not drawn) | -7.19
O=c1cc(CNS(=O)(=O)C2CC2)nc2n1CCCNC2 | 7.83
CN1CCC(NC(=O)CCCc2cc(Cl)sc2Cl)C1=O (stereo not drawn) | -2.46
Cc1cc(OCC(N)=O)ccc1NC(=O)C(C)Cc1ccccc1F (stereo not drawn) | -0.0944
Cn1cc(C#N)cc1C(=O)NC1(C#N)CCSCC1 | -7.23
COc1cc(N2CCC3(CC2)CC(N2CCOCC2)C3)ncn1 | -6.81
CC(=O)c1cc(CC(=O)NCc2ccsc2)cs1 | 2.29
NC(CNS(=O)(=O)Cc1cccc2cccnc12)c1ccccc1 (stereo not drawn) | -5.39

SMILES | cytotoxicity at 10 µM [%]
Cc1nc(CN2CCC(CNC(=O)CCC3CCCC3)CC2)oc1C | -1.29
COc1ccc(-c2noc(CN3CCOCC3C)n2)cc1OC (stereo not drawn) | -7.3
CC(C)CCN1CCc2nc(N3CCOCC3)nc(NC(C)C)c2C1 | -113
Cc1cnc(NC(=O)N2CCOCC2)s1 | -1.14
CCc1ccc(CN(Cc2ccccc2)CC(C)CO)nc1 (stereo not drawn) | 9.11
N#Cc1cccnc1NCCC1CCN(CC(F)(F)F)CC1 | 11
Cc1noc(CNc2ccc(CC(=O)N3CCSCC3)cc2)n1 | -2.29
Cc1cnc2c(c1NCc1ccncc1)c(=O)n(C)c(=O)n2C | -10.7
Cc1nc(N2CCCC2)nc(C)c1NC(=O)c1ccco1 | -7.7
Cc1cc(CN2C[C@@H]3CCCO[C@@H]3[C@H](Nc3ccccn3)C2)no1 | -4.72
COC(=O)c1ccc(C2SCC(=O)Nc3ccsc32)cc1 (stereo not drawn) | -6.79
Cc1csc(C2CCCN(C(=O)c3ccc(=O)n(C)n3)C2)n1 (stereo not drawn) | 6.76
COCCC(=O)N1CCN(CC(C)C)c2nc(C)ccc2C1 | 11.3
O=C(c1ccc[nH]1)N1CCn2cc(Cn3cccn3)nc2C1 | -81.9
O=C1CCC2(CCN(Cc3nccs3)CC2)N1Cc1ccccc1 | 1.54
CN(C)c1cc(CNC(=O)c2ccc(=O)[nH]n2)ccn1 | 0.962
COCCCN(C)S(=O)(=O)c1ccc(Cl)cc1C#N | -38
N#CC1COCCN1C(=O)c1cccc2cc[nH]c12 (stereo not drawn) | 7.1
CN(C(=O)c1ccco1)c1nc2c(s1)CCCC2 | 13.7
O=c1[nH]c2c(c(=O)n1C1CCCCC1)CCC2Nc1ccccc1Cl (stereo not drawn) | -10.4
O=C(NC1CCCC1)C1(Cc2cc(C3CCOC3)no2)CCNCC1 (stereo not drawn) | -1.57
